Assay results taken from ChEMBL document CHEMBL5579848, “Isothiocyanate-Corticosteroid Conjugates against asthma: Unity makes strength” (Eur J Med Chem, 2024).
Values after ≈ are worked out from the molar mass of the structure shown. Active and inactive are the calls of the source. No cut-off for these calls is given here.

What was measured:
[1] = system: RBL-2H3; experiment: Inhibition of mast cell degranulation in DNP-HSA antigen sensitized rat RBL-2H3 cells assessed as reduction in beta-hexoaminosidase release at 100 uM preincubated for 5 mins followed by DNP addition and measured after 1 hr by multiplate reader; assay type: functional, cell-based; conditions: time 65.0 min
In short: (§1)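 RBL-2H3 cells (72×10^3/well) were sensitized overnight with anti-DNP IgE 0.50 µg/ml, then moved to phenol-free DMEM with 1 mg/ml BSA. Cells were preincubated 5 min at 37 °C with 0.1 % DMSO, cromolyn 1 mM or compound 100 μM, then challenged with DNP-HSA 10 ng/ml. After 1 h, supernatant was incubated 1 h with 1.4 mM p-nitrophenyl-N-acetyl-β-D-glucosaminide (citrate pH 4.2), stopped with Trizma pH 9.4, and read at 405 nm.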

[2] = Half life in simulated gastric fluid at pH 1.2 in absence of pepsin at 100 uM incubated at 37 degreeC up to 24 hrs by UPHLC analysis; assay type: ADME; conditions: simulated gastric fluid without pepsin
In short: (§2)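 A 10 mM DMSO stock was diluted to 100 μM in PBS (pH 7.4, 50 mM) or pepsin-free SGF (pH 1.2) and held at 37 ± 0.5 °C for 24 h. Timed aliquots were quantified by reverse-phase UHPLC-DAD against calibration curves (1.56–100 ppm), tracking the parent compound plus aminoacetate and corticosteroid metabolites. Pseudo-first-order t1/2 was calculated; n = 3.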

[3] = Half life in PBS at pH 7.4 at 100 uM incubated at 37 degreeC up to 24 hrs by UPHLC analysis; assay type: ADME; in short: as §2
[4] = target: T1, Albumin (Bos taurus, UniProt P02769); experiment: Half life in 3% bovine serum albumin at 200 uM incubated up to 4 hrs by UHPLC analysis; assay type: ADME; conditions: cattle, 3% bovine serum albumin solution
T1 sequence (P02769 whole entry): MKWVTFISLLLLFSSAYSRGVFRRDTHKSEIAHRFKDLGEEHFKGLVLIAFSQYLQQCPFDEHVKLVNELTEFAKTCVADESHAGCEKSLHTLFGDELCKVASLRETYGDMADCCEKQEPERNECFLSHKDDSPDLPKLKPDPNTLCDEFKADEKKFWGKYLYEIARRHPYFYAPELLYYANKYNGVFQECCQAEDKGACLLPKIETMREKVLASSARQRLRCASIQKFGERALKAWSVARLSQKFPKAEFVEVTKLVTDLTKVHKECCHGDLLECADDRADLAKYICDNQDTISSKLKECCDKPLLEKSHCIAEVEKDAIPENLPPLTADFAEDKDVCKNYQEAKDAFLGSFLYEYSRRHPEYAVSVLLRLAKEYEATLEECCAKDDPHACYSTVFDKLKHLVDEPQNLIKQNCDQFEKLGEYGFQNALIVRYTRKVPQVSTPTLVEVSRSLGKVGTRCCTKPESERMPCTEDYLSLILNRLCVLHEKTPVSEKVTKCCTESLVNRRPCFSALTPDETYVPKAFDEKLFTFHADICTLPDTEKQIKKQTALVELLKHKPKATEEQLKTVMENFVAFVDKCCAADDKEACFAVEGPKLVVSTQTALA
In short: (§3)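 A 10 mM DMSO stock was diluted to 200 μM in 3 % BSA in PBS and incubated at 37 ± 0.5 °C for up to 4 h. Timed samples were deproteinized with an equal volume of acetonitrile/0.1 % TFA, centrifuged, filtered and quantified by UHPLC. Results are given as pseudo-first-order t1/2 or % parent remaining at 10 min; n ≥ 3.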

[5] = Solubility of compound in simulated gastric fluid at pH 1.2 in absence of pepsin at 5 mg incubated at 25 degreeC for 6 hrs by UHPLC analysis; assay type: ADME; conditions: simulated gastric fluid without pepsin
In short: (§4)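 Solid compound (5 mg) was shaken in 1 mL water, PBS (pH 7.4, 50 mM) or pepsin-free SGF (pH 1.2) for 6 h at 25 °C. Suspensions were filtered (0.45 μm) and the filtrate quantified by UHPLC, reported in mg/L; triplicate, mean values.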

[6] = Solubility of compound in PBS at pH 7.4 at 5 mg incubated at 25 degreeC for 6 hrs by UHPLC analysis; assay type: physicochemical; in short: as §4
[7] = Solubility of compound in water at 5 mg incubated at 25 degreeC for 6 hrs by UHPLC analysis; assay type: physicochemical; in short: as §4
[8] = Induction of H2S release in PBS at pH 7.4 at 100 uM measured after 30 mins by free radical analyzer; assay type: physicochemical; conditions: buffer, pH 7.4, 0.5 h
In short: (§5)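 An H2S-selective mini-electrode was equilibrated in PBS pH 7.4, and compound was added to 100 μM final (1 % DMSO). Amperometric current was recorded for 30 min, with or without L-cysteine 4 mM added 10 min before. Current was converted to H2S using NaHS calibration (1–10 µM, pH 4.0); mean ± SEM.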

[9] = Induction of H2S release in PBS at pH 7.4 at 100 uM pretreated with L-Cys for 10 mins followed by compound addition and measured after 30 mins by free radical analyzer; assay type: physicochemical; conditions: buffer, pH 7.4, 0.5 h; in short: as §5
[10] = system: RBL-2H3; experiment: Cytotoxicity against rat RBL-2H3 cells assessed as reduction cell viability at 100 uM after 24 hrs by WST assay; assay type: toxicity, cell-based; conditions: rbl-2h3, 24 h
In short: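 RBL-2H3 cells were grown in MEM with 10 % FBS, 10^4 cells/well, and attached for 24 h. They were then exposed 24 h to 100 μM compound (final) or 0.1 % DMSO. WST-1 (1:10) was added for 60 min at 37 °C and absorbance read at 450 nm. Viability is expressed as % of vehicle; mean ± SEM.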

[11] = target: T1, Albumin; experiment: Stability in 3% bovine serum albumin assessed as parent compound remaining at 200 uM incubated at 37 degreeC for 10 mins by UHPLC analysis; assay type: ADME; conditions: cattle, 3% bovine serum albumin solution, read-out: Stability; in short: as §3
[12] = system: RBL-2H3; experiment: Inhibition of mast cell degranulation in DNP-HSA antigen sensitized rat RBL-2H3 cells assessed as reduction in beta-hexoaminosidase release at 1 mM preincubated for 5 mins followed by DNP addition and measured after 1 hr by multiplate reader relative to control; assay type: functional; conditions: RBL-2H3, 1.083 h, time 65 min; in short: as §1

Row | half-life at 100 µM [2] | half-life at 100 µM [3] | half-life at 200 µM [4] | solubility at 6 h [5] | solubility at 6 h [6] | solubility at 6 h [7] | Activity [8] | Activity [9] | remaining at 10 min, 200 µM [11] | SMILES | inhibition [1] | Activity [10] | inhibition at 1000 µM [12]
1 | 18 h | 0.2 h | – | 16.1 µg/mL (≈ 35.2 µM) | 15.9 µg/mL (≈ 34.8 µM) | 5.26 µg/mL (≈ 11.5 µM) | ~ 2 uM | ~ 2 uM | 19% | C[C@]12C=CC(=O)C=C1CC[C@@H]1[C@@H]2C(=O)C[C@@]2(C)[C@H]1CC[C@]2(O)C(=O)COC(=O)CN=C=S | Active | Non-Toxic | –
2 | 10 h | 0.7 h | – | < 0.1 µg/mL | < 0.1 µg/mL | 0.14 µg/mL (≈ 0.285 µM) | ~ 2 uM | ~ 2 uM | 6% | C[C@@H]1C[C@H]2[C@@H]3CCC4=CC(=O)C=C[C@]4(C)[C@@]3(F)[C@@H](O)C[C@]2(C)[C@@]1(O)C(=O)COC(=O)CN=C=S | Active | Non-Toxic | –

Continued, molecule first:

Row | SMILES | half-life at 100 µM [2] | half-life at 100 µM [3] | half-life at 200 µM [4] | solubility at 6 h [5] | solubility at 6 h [6] | solubility at 6 h [7] | Activity [8] | Activity [9] | remaining at 10 min, 200 µM [11] | inhibition [1] | Activity [10] | inhibition at 1000 µM [12]
3 | C[C@]12C=CC(=O)C=C1CC[C@@H]1[C@@H]2C(=O)C[C@@]2(C)[C@H]1CC[C@]2(O)C(=O)COC(=O)CN | – | – | – | – | – | – | – | – | – | Active | – | –
4 | CCCCC(=O)O[C@]1(C(=O)COC(=O)CN=C=S)[C@@H](C)C[C@H]2[C@@H]3CCC4=CC(=O)C=C[C@]4(C)[C@@]3(F)[C@@H](O)C[C@@]21C | > 24 h | > 24 h | 1 h | 0.16 µg/mL (≈ 0.278 µM) | 0.12 µg/mL (≈ 0.208 µM) | < 0.1 µg/mL | Active | Active | – | – | Toxic | –
5 | O=C(O)c1cc(=O)c2c(OCC(O)COc3cccc4oc(C(=O)O)cc(=O)c34)cccc2o1 [CROMOLYN] | – | – | – | – | – | – | – | – | – | – | – | ~25%
